This is an account of results in ChEMBL document CHEMBL1158684, “Cicadapeptins I and II: new Aib-containing peptides from the entomopathogenic fungus Cordyceps heteropoda” (2005).

The subject of assay [1] is Bacillus cereus. Put plainly: Antimicrobial activity against Bacillus cereus at 100 ug/disk by disk diffusion assay. Format: functional. The note with it: read-out: IZ. The gist of the method: (§1)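 Bacterial targets grown 24 h in nutrient broth. 0.6 mL of culture was spread on 9 cm nutrient agar plates and dried 1 h. Test samples in 10 µL MeOH were applied to 4 mm filter paper disks, air-dried 1 h and placed on the plates. Read-out was the inhibition zone diameter in mm.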

For assay [2], the system named is Bacillus subtilis. Put plainly: Antimicrobial activity against Bacillus subtilis at 100 ug/disk by disk diffusion assay. Format: functional. The settings on record: read-out: IZ. Put shortly: as §1
(In general: A growth-free zone around the sample is the usual read-out of agar diffusion tests.)

Assay [3] deals with Escherichia coli. Put plainly: Antimicrobial activity against Escherichia coli at 100 ug/disk by disk diffusion assay. The settings on record: read-out: IZ. Format: functional. The gist of the method: as §1
Assay [4] concerns Colletotrichum gloeosporioides. Put plainly: Antimicrobial activity against Colletotrichum gloeosporioides by disk diffusion assay. It is filed as functional. The gist of the method:
(§2)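 Filamentous fungal targets were tested on potato dextrose agar plates spread with 0.6 mL spore suspension (1 × 10^6 spores/mL) and dried 1 h. Samples in 10 µL MeOH were loaded on 4 mm paper disks, air-dried 1 h and laid on the plates. Activity was scored as inhibition zone size in mm.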

The test system of the next assay is Fusarium oxysporum. Put plainly: Antimicrobial activity against Fusarium oxysporum by disk diffusion assay. It is filed as functional. Put shortly:
as §2

The test system of the next assay is Colletotrichum fragariae. Put plainly: Antimicrobial activity against Colletotrichum fragariae by disk diffusion assay. Format: functional. The gist of the method: as §2
For assay [5], the system named is Bacillus cereus. Put plainly: Antimicrobial activity against Bacillus cereus by disk diffusion assay. Format: functional, organism-based. Put shortly:
as §1

The subject of assay [6] is Bacillus subtilis. Put plainly: Antimicrobial activity against Bacillus subtilis by disk diffusion assay. It is filed as functional, organism-based. The gist of the method:
as §1

Assay [7] deals with Escherichia coli. Put plainly: Antimicrobial activity against Escherichia coli by disk diffusion assay. It is filed as functional, organism-based. The gist of the method: as §1
A further assay has as its system Botrytis cinerea. Put plainly: Antimicrobial activity against Botrytis cinerea by disk diffusion assay. It is filed as functional. The gist of the method: as §2
For assay [8], the system named is Bacillus cereus. Put plainly: Antimicrobial activity against Bacillus cereus at 30 ug/disk by disk diffusion assay. It is filed as functional. The settings on record: read-out: IZ. Put shortly: as §1
The subject of assay [9] is Bacillus subtilis. Put plainly: Antimicrobial activity against Bacillus subtilis at 30 ug/disk by disk diffusion assay. Format: functional. The settings on record: read-out: IZ. Put shortly: as §1

The source made the active and inactive calls. The rule behind the calls is not given here. Where a SMILES comes first, the peptide text is derived from it. [ ]: non-standard residue; d: D form. The star is where a group is joined. Hyp = O=C(O)[C@@H]1C[C@@H](O)CN1; Decanoyl = CCCCCCCCCC(=O)*; X1 = CC(C)C[C@@H](CN)N*; Aib = CC(C)(N)C(=O)O

For the compound `CCCCCCCCCC(=O)N1C[C@H](O)C[C@H]1C(=O)N1C[C@H](O)C[C@H]1C(=O)N[C@H](C(=O)NC(C)(C)C(=O)N[C@@H](CCC(N)=O)C(=O)NC(C)(C)C(=O)N[C@@H](CC(C)C)C(=O)N[C@H](CN)CC(C)C)C(C)C` [CICADAPEPTIN I] (Decanoyl-[Hyp][Hyp]V[Aib]Q[Aib]L-X1), the zone of inhibition at 100 µg/disc in the assay with Bacillus cereus [1] came to 13 mm; with Bacillus subtilis [2] it was 13 mm; in the assay with Escherichia coli [3] it was 16 mm.
On to `CCCCCCC(=O)CCCCCC/C=C/C[C@@H](O)[C@H](O)[C@@](N)(CO)C(=O)O` [MYRIOCIN], for which the “inhibition zone (IZ)” value in assay [4] is on record as 8 mm; in the assay with Fusarium oxysporum it was 17 mm; in the assay with Colletotrichum fragariae, 14 mm; with Botrytis cinerea, 28 mm. In addition, the outcome in the assay with Bacillus cereus [5], in the assay on Bacillus subtilis [6] and in the assay with Escherichia coli [7] was inactive.
As for `CN(C)[C@@H]1C(O)=C(C(N)=O)C(=O)[C@@]2(O)C(O)=C3C(=O)c4c(O)cccc4[C@@](C)(O)[C@H]3C[C@@H]12` [TETRACYCLINE], the zone of inhibition at 30 µg/disc was found to be 29 mm with Bacillus cereus [8] and 18 mm in the assay on Bacillus subtilis [9].
As for `CCCCCCCCCC(=O)N1C[C@H](O)C[C@H]1C(=O)N1C[C@H](O)C[C@H]1C(=O)N[C@H](C(=O)NC(C)(C)C(=O)N[C@@H](CCC(N)=O)C(=O)NC(C)(C)C(=O)N[C@H](C(=O)N[C@H](CN)CC(C)C)[C@@H](C)CC)C(C)C` [CICADAPEPTIN II] (Decanoyl-[Hyp][Hyp]V[Aib]Q[Aib]I-X1), the results for the zone of inhibition at 100 µg/disc in the assay on Bacillus cereus [1], in the assay on Bacillus subtilis [2] and in the assay with Escherichia coli [3] were 12 mm, 11 mm and 16 mm, respectively.
